Data taken from ChEMBL document CHEMBL1131084, “3-Alkyl ethers of clocinnamox: delayed long-term mu-antagonists with variable mu efficacy” (J Med Chem, 1998).
Active and inactive are the calls of the source. No cut-off for these calls is given here.

Assays:
Mu-type opioid receptor = Mu-type opioid receptor (Rattus norvegicus, UniProt P33535); assay: In vitro binding affinity against Opioid receptor mu 1 (DAMGO) opioid receptor in rat brain homogenates.; format: tissue-based
Procedure, shortened: (§1)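 Crude membranes from brain minus cerebellum, homogenized in 50 mM Tris, pH 7.4. Radioligands [3H]DAMGO 2 nM (μ), [3H]DPDPE 1.8 nM (δ), [3H]U69,593 1.1 nM (κ). Nonspecific binding defined with 10 μM naloxone. Compounds from DMSO stock; final DMSO ≤0.1%.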

Mus musculus [1] = assay: Percent MPE was evaluated in mouse tail withdrawal assay at 32 mg/kg; format: functional
Procedure, shortened: (§2)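 Mice, tail withdrawal test in 50 °C water. Ethers dissolved in sterile water containing 16% MeOH and 1% HCl and injected sc. ED50 in mg/kg and % MPE reported; means ± SEM from 6 animals.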

[2] = biological target: Delta-type opioid receptor (Rattus norvegicus, UniProt P33533); assay: In vitro binding affinity against Opioid receptor delta 1 (DPDPE) in rat brain homogenates.; format: tissue-based; procedure, shortened: as §1
Delta-type opioid receptor, sequence (P33533 whole entry): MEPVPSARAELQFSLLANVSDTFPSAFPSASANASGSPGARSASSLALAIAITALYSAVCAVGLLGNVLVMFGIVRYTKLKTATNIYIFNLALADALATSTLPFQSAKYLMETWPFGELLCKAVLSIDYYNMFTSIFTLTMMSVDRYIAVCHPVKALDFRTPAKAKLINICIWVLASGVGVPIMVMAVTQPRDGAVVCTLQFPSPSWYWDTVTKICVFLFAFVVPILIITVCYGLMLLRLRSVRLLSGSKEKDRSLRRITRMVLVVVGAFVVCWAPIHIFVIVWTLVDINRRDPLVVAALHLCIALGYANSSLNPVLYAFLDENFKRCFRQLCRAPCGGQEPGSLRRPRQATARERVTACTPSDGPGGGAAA

[3] = biological target: Kappa-type opioid receptor (Rattus norvegicus, UniProt P34975); assay: In vitro binding affinity against Opioid receptor kappa 1 in rat brain homogenates.; format: tissue-based; procedure, shortened: as §1
Kappa-type opioid receptor, sequence (P34975 whole entry): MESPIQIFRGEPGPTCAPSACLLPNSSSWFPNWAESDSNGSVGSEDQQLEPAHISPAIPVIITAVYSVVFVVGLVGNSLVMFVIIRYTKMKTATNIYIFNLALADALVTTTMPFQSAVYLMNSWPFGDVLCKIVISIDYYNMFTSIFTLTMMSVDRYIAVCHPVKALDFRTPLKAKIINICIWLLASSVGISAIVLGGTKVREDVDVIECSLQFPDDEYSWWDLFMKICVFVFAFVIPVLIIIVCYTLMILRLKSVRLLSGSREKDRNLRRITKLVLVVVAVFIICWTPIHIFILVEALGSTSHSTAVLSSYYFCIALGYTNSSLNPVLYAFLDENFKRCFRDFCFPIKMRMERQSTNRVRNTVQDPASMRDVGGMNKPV

Mus musculus [4] = assay: Comparison of the antinociceptive agonist/antagonist profile of activity by tail flick test (sc administration); inactive up to 30 mg/kg; format: functional, organism-based; set-up: dose 30 mg/kg
Procedure, shortened: (§3)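 Mice, phenylquinone abdominal stretch, hot plate or tail flick tests. Compounds given sc in distilled water, 5% aqueous DMSO or 5% hydroxypropyl-β-cyclodextrin.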

Mus musculus [5] = assay: Comparison of the antinociceptive agonist/antagonist profile of activity by Phenylquinone-abdominal stretch test.(sc administration); format: functional; procedure, shortened: as §3
Mus musculus [6] = assay: Comparison of the antinociceptive agonist/antagonist profile of activity by Tail Flick vs morphine test.(sc administration); format: functional
Mus musculus [7] = assay: Comparison of the antinociceptive agonist/antagonist profile of activity by hot plate test.(sc administration); inactive up to 20 mg/Kg; format: functional, organism-based; procedure, shortened: as §3
Mus musculus [8] = species on record: Mus musculus; assay: Percent MPE was evaluated in mouse tail withdrawal assay; format: functional; procedure, shortened: as §2
Mus musculus [9] = species on record: Mus musculus; assay: Antinociceptive potency determined by mouse tail withdrawal assay.; format: functional; procedure, shortened: as §2
Mus musculus [10] = assay: Comparison of the antinociceptive agonist/antagonist profile of activity by Tail Flick vs morphine test.(sc administration) inactive up to 30 mg/kg; format: functional, organism-based; set-up: dose 30 mg/kg
Mus musculus [11] = assay: Comparison of the antinociceptive agonist/antagonist profile of activity by hot plate test.(sc administration)
Mus musculus [12] = species on record: Mus musculus; assay: Antagonist selectivity after a 24-h pretreatment period, in the mouse abdominal stretch assay using Bremazocine as the agonist.; format: functional, Abdomen
Procedure, shortened: (§4)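 Mice, acetic acid abdominal stretch assay. Ether 32 mg/kg sc given 24 h beforehand (vehicle sterile water with 16% MeOH and 1% HCl). Agonist (morphine 3.2 mg/kg, BW373U86 10 mg/kg, or bremazocine) given sc 15 min before ip acetic acid. Read-out is % antagonism of the agonist effect.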

Mus musculus [13] = assay: Antagonism of morphine antinociceptive ED50 by the compound. Onset and Duration of morphine antagonist action in the mouse tail flick assay at a Pretreatment time of 72 hours.(sc administration); format: functional
Procedure, shortened: (§5)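 Mice, tail flick test. Ether given sc (vehicle: distilled water, 5% aqueous DMSO or 5% hydroxypropyl-β-cyclodextrin), then morphine; pretreatment intervals from the standard 30 min up to 72 h. Antagonism taken as the shift in morphine antinociceptive ED50.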

Mus musculus [14] = assay: Comparison of the antinociceptive agonist/antagonist profile of activity byhot plate test (sc administration); inactive up to 20 mg/kg.; format: functional, organism-based; set-up: dose 20 mg/kg; procedure, shortened: as §3
Mus musculus [15] = assay: Comparison of the antinociceptive agonist/antagonist profile of activity by Tail Flick vs morphine test (sc administration); inactive up to 30 mg/kg; format: functional, organism-based; set-up: dose 30 mg/kg
Mus musculus [16] = assay: Antagonism of morphine antinociceptive ED50 by the compound. Onset and Duration of morphine antagonist action in the mouse tail flick assay at a Pretreatment time of 2 hr. (30 mg/kg sc administration); format: functional; procedure, shortened: as §5
Mus musculus [17] = assay: Antagonist selectivity after a 24-h pretreatment period, in the mouse abdominal stretch assay using BW373U86 (10 mg/kg) as the agonist.; format: functional, Abdomen; procedure, shortened: as §4
Mus musculus [18] = assay: Antagonism of morphine antinociceptive ED50 by the compound. Onset and Duration of morphine antagonist action in the mouse tail flick assay at a Pretreatment time of 6 hours.(sc administration); format: functional; procedure, shortened: as §5
Mus musculus [19] = assay: Antagonist selectivity after a 24-h pretreatment period, in the mouse abdominal stretch assay using morphine (3.2 mg/kg) as the agonist.; format: functional, Abdomen; procedure, shortened: as §4
Mus musculus [20] = assay: Antagonism of morphine antinociceptive ED50 by the compound. Onset and Duration of morphine antagonist action in the mouse tail flick assay at a Pretreatment time of 24 hours.(sc administration); format: functional; procedure, shortened: as §5
Mus musculus [21] = assay: Antagonism of morphine antinociceptive ED50 by the compound. Onset and Duration of morphine antagonist action in the mouse tail flick assay at a Pretreatment time of 36 hours.(sc administration); format: functional; procedure, shortened: as §5
Mus musculus [22] = assay: Comparison of the antinociceptive agonist/antagonist profile of activity by tail flick test.(sc administration); format: functional; procedure, shortened: as §3
Mus musculus [23] = assay: Effect of antagonist (Naltrindole, 10 mg/kg for a pretreatment time of 15 min)on the inhibition of acetic acid-induced abdominal stretches by the compound (10 mg/kg sc); format: functional, Abdomen
Procedure, shortened: (§6)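 Mice, acetic acid abdominal stretch assay (stretches induced by ip acetic acid). Ether 10 mg/kg sc, given after a selective antagonist: β-FNA 32 mg/kg at 24 h, naltrindole 10 mg/kg at 15 min, or nor-BNI 32 mg/kg at 24 h beforehand. Read-out is % antagonism.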

Mus musculus [24] = assay: Effect of antagonist (beta-FNA, 32 mg/kg for a pretreatment time of 24 h) on the inhibition of acetic acid-induced abdominal stretches by the compound (10 mg/kg sc); format: functional, Abdomen; procedure, shortened: as §6
Mus musculus [25] = assay: Effect of antagonist (Nor-BNI, 32 mg/kg for a pretreatment time of 24 h) on the inhibition of acetic acid-induced abdominal stretches by the compound (10 mg/kg sc); format: functional, Abdomen; procedure, shortened: as §6
Mus musculus [26] = assay: Comparison of the antinociceptive agonist/antagonist profile of activity byhot plate test.(sc administration); format: functional; procedure, shortened: as §3
Mus musculus [27] = assay: Comparison of the antinociceptive agonist/antagonist profile of activity by Tail Flick vs morphine test.(Inactive up to 30 mg/kg; sc administration); format: functional, organism-based; set-up: dose 30 mg/kg

Mu-type opioid receptor, sequence (P33535 whole entry): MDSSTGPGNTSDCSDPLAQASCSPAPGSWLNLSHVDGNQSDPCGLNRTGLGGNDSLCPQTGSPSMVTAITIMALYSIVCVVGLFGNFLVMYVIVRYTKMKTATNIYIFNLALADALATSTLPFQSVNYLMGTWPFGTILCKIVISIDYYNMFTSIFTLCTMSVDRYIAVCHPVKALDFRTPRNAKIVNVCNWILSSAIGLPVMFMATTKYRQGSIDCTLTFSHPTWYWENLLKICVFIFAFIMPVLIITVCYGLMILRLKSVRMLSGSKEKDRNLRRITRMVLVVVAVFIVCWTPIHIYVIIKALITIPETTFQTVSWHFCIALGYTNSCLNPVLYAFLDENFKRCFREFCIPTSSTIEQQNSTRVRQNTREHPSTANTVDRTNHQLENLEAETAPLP

Structure (SMILES) | Ki (Mu-type opioid receptor) | Ki [2] | Ki [3] | ED50 (Mus musculus [5]) | MPE (Mus musculus [8]) | ED50 (Mus musculus [9]) | other results
CCCOc1ccc2c3c1O[C@H]1C(=O)CC[C@@]4(NC(=O)/C=C/c5ccc(Cl)cc5)[C@@H](C2)N(CC2CC2)CC[C@]314 | 24.6 nM | 82.6 nM | 19.1 nM |  |  |  | MPE (Mus musculus [1]): 35%
COc1ccc2c3c1O[C@H]1C(=O)CC[C@@]4(NC(=O)/C=C/c5ccc(Cl)cc5)[C@@H](C2)N(CC2CC2)CC[C@]314 |  |  |  | 0.2 mg/kg |  |  | ED50 (Mus musculus [4]): inactive; ED50 (Mus musculus [6]): 6 mg/kg; ED50 (Mus musculus [7]): inactive
CC(C)Oc1ccc2c3c1O[C@H]1C(=O)CC[C@@]4(NC(=O)/C=C/c5ccc(Cl)cc5)[C@@H](C2)N(CC2CC2)CC[C@]314 | 59.8 nM | 96.4 nM | 14.9 nM |  |  |  | 
O=C(/C=C/c1ccc(Cl)cc1)N[C@@]12CCC(=O)[C@@H]3Oc4c(O)ccc5c4[C@@]31CCN(CC1CC1)[C@@H]2C5 [CLOCINNAMOX] | 9 nM | 12.5 nM | 5.4 nM |  |  |  | 
N#CCOc1ccc2c3c1O[C@H]1C(=O)CC[C@@]4(NC(=O)/C=C/c5ccc(Cl)cc5)[C@@H](C2)N(CC2CC2)CC[C@]314 | 12.4 nM | 89.5 nM | 18 nM |  | 78% | 20.8 mg/kg | 
CN1CC[C@]23c4c5ccc(O)c4O[C@H]2[C@@H](O)C=C[C@H]3[C@H]1C5 [MORPHINE] |  |  |  |  | 100% | 17.9 mg/kg | ED50 (Mus musculus [10]): inactive; ED50 (Mus musculus [11]): 0.9 mg/kg
C=CCOc1ccc2c3c1O[C@H]1C(=O)CC[C@@]4(NC(=O)/C=C/c5ccc(Cl)cc5)[C@@H](C2)N(CC2CC2)CC[C@]314 | 8.9 nM | 65.4 nM | 17.9 nM |  | 100% | 11.1 mg/kg | 
COC(=O)COc1ccc2c3c1O[C@H]1C(=O)CC[C@@]4(NC(=O)/C=C/c5ccc(Cl)cc5)[C@@H](C2)N(CC2CC2)CC[C@]314 | 7.6 nM | 24.8 nM | 95.4 nM |  |  |  | 
O=C(/C=C/c1ccc(Cl)cc1)N[C@@]12CCC(=O)[C@@H]3Oc4c(OCC5CC5)ccc5c4[C@@]31CCN(CC1CC1)[C@@H]2C5 | 7.6 nM | 56.5 nM | 131 nM | 6.7 mg/kg |  |  | Antagonism (Mus musculus [12]): 19%; ED50 (Mus musculus [4]): inactive; AD50 (Mus musculus [13]): 11.39 mg/kg; ED50 (Mus musculus [14]): inactive; ED50 (Mus musculus [15]): inactive; Antagonism (Mus musculus [16]): 57%; Antagonism (Mus musculus [17]): 0%; AD50 (Mus musculus [18]): 0.97 mg/kg; Antagonism (Mus musculus [19]): 100%; AD50 (Mus musculus [20]): 3.41 mg/kg; AD50 (Mus musculus [21]): 6.82 mg/kg
C#CCOc1ccc2c3c1O[C@H]1C(=O)CC[C@@]4(NC(=O)/C=C/c5ccc(Cl)cc5)[C@@H](C2)N(CC2CC2)CC[C@]314 | 1.6 nM | 21.3 nM | 19.1 nM | 0.3 mg/kg | 100% | 6.3 mg/kg | Antagonism (Mus musculus [12]): 7%; ED50 (Mus musculus [22]): 1.2 mg/kg; Antagonism (Mus musculus [23]): 3.9%; Antagonism (Mus musculus [24]): 100%; Antagonism (Mus musculus [13]): 36%; Antagonism (Mus musculus [25]): 4.8%; ED50 (Mus musculus [26]): 0.3 mg/kg; ED50 (Mus musculus [27]): inactive; Antagonism (Mus musculus [16]): 17%; Antagonism (Mus musculus [17]): 38%; AD50 (Mus musculus [18]): 14.11 mg/kg; Antagonism (Mus musculus [19]): 96%; AD50 (Mus musculus [20]): 4.06 mg/kg; AD50 (Mus musculus [21]): 3.02 mg/kg
